Key:
[1] = tested on: HT-29; assay: In vitro cytotoxic potency against HT-29 (human colon adenocarcinoma) cell line.; type: functional, cell-based
[2] = tested on: Calf thymus DNA; assay: CT-DNA binding required to produce a 50% drop in fluorescence of DNA-bound ethidium.; type: nucleic-acid assay; settings: Bos taurus
In short: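 Ethidium displacement from calf thymus DNA in 10 mM Na2HPO4, 10 mM NaH2PO4, 1 mM EDTA, pH 7.0, containing 1.26 μM ethidium bromide and 1 μM CT-DNA. Drug added serially from ~5 mM DMSO stock; 20 °C; fluorescence excitation 546 nm, emission 595 nm. C50 = drug concentration lowering DNA-bound ethidium fluorescence by 50%, mean of three determinations.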

[3] = tested on: DU-145; assay: Percent growth of NCI cell line, prostate: DU-145 exposed for 48 hr at 10e-4 concentration; type: functional, Homo sapiens
In short: (§1)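 NCI panel cell lines exposed 48 h to 10^-8, 10^-6 and 10^-4 M drug; read-out is percent growth at each concentration.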

[4] = tested on: NCI-H460; assay: Percent growth of NCI cell line, lung-nsc: NCI-H460 exposed for 48 hr at 10e-4 concentration; type: functional, Homo sapiens; in short: as §1
[5] = tested on: 786-0; assay: Percent growth of NCI cell line, renal: 786-0 exposed for 48 hr at 10e-4 concentration; type: functional, Homo sapiens; in short: as §1
[6] = tested on: LOX IMVI; assay: Percent growth of NCI cell line, melanoma: LOX IMVI exposed for 48 hr at 10e-4 concentration; type: functional, Homo sapiens; in short: as §1
[7] = tested on: DU-145; assay: Percent growth of NCI cell line, prostate: DU-145 exposed for 48 hr at 10e-8 concentration; type: functional, Homo sapiens; in short: as §1
[8] = tested on: OVCAR-4; assay: Percent growth of NCI cell line, ovarian: OVCAR-4 exposed for 48 hr at 10e-8 concentration; type: functional, Homo sapiens; in short: as §1
[9] = tested on: OVCAR-4; assay: Percent growth of NCI cell line, ovarian: OVCAR-4 exposed for 48 hr at 10e-6 concentration; type: functional, Homo sapiens; in short: as §1
[10] = tested on: DU-145; assay: Percent growth of NCI cell line, prostate: DU-145 exposed for 48 hr at 10e-6 concentration; type: functional, Homo sapiens; in short: as §1
[11] = tested on: LoVo; assay: Cytotoxicity activity on LoVo human adenocarcinoma cell line after 144 hr of drug exposure; type: functional, cell-based
In short: (§2)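 LoVo (sensitive) and LoVo/Dx (resistant) human colon adenocarcinoma cells seeded at 2.5 × 10^5 cells/mL medium; drug solutions added to culture.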

[12] = tested on: SNB-19; assay: Percent growth of NCI cell line, CNS: SNB-19 exposed for 48 hr at 10e-6 concentration; type: functional, Homo sapiens; in short: as §1
[13] = tested on: SNB-19; assay: Percent growth of NCI cell line, CNS: SNB-19 exposed for 48 hr at 10e-8 concentration; type: functional, Homo sapiens; in short: as §1
[14] = tested on: LoVo; assay: Cytotoxicity activity on LoVo human adenocarcinoma cell line after 1 hr of drug exposure; type: functional, cell-based
In short: (§3)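 LoVo (sensitive) and LoVo/Dx (resistant) human colon adenocarcinoma cells seeded at 2.5 × 10^5 cells/mL medium; drug solutions added to culture. IC50 = drug concentration inhibiting cell growth by 50%, assays in triplicate.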

[15] = tested on: HCT-15; assay: Percent growth of NCI cell line, colon: HCT-15 exposed for 48 hr at 10e-8 concentration; type: functional, Homo sapiens; in short: as §1
[16] = tested on: LOX IMVI; assay: Percent growth of NCI cell line, melanoma: LOX IMVI exposed for 48 hr at 10e-6 concentration; type: functional, Homo sapiens; in short: as §1
[17] = tested on: MCF7; assay: Percent growth of NCI cell line, breast: MCF-7 exposed for 48 hr at 10e-8 concentration; type: functional, Homo sapiens; in short: as §1
[18] = tested on: OVCAR-4; assay: Percent growth of NCI cell line, ovarian: OVCAR-4 exposed for 48 hr at 10e-4 concentration; type: functional, Homo sapiens; in short: as §1
[19] = tested on: LOX IMVI; assay: Percent growth of NCI cell line, melanoma: LOX IMVI exposed for 48 hr at 10e-8 concentration; type: functional, Homo sapiens; in short: as §1
[20] = tested on: 786-0; assay: Percent growth of NCI cell line, renal: 786-0 exposed for 48 hr at 10e-8 concentration; type: functional, Homo sapiens; in short: as §1
[21] = Percent growth of NCI cell line, leucemia K562 exposed for 48 hr at 10e-6 concentration; type: functional, Homo sapiens; in short: as §1
[22] = tested on: LoVo; assay: Cytotoxicity activity on LoVo/Dx human adenocarcinoma cell line after 1 hr of drug exposure; type: functional, cell-based; in short: as §3
[23] = tested on: HCT-15; assay: Percent growth of NCI cell line, colon: HCT-15 exposed for 48 hr at 10e-6 concentration; type: functional, Homo sapiens; in short: as §1
[24] = tested on: LoVo; assay: Cytotoxicity activity on LoVo/Dx human adenocarcinoma cell line after 144 hr of drug exposure; type: functional, cell-based; in short: as §2
[25] = Percent growth of NCI cell line, leucemia K562 exposed for 48 hr at 10e-8 concentration; type: functional, Homo sapiens; in short: as §1
[26] = tested on: NCI-H460; assay: Percent growth of NCI cell line, lung-nsc: NCI-H460 exposed for 48 hr at 10e-6 concentration; type: functional, Homo sapiens; in short: as §1
[27] = tested on: NCI-H460; assay: Percent growth of NCI cell line, lung-nsc: NCI-H460 exposed for 48 hr at 10e-8 concentration; type: functional, Homo sapiens; in short: as §1
[28] = tested on: HCT-15; assay: Percent growth of NCI cell line, colon: HCT-15 exposed for 48 hr at 10e-4 concentration; type: functional, Homo sapiens; in short: as §1
[29] = tested on: MCF7; assay: Percent growth of NCI cell line, breast: MCF-7 exposed for 48 hr at 10e-4 concentration; type: functional, Homo sapiens; in short: as §1
[30] = tested on: MCF7; assay: Percent growth of NCI cell line, breast: MCF-7 exposed for 48 hr at 10e-6 concentration; type: functional, Homo sapiens; in short: as §1
[31] = tested on: 786-0; assay: Percent growth of NCI cell line, renal: 786-0 exposed for 48 hr at 10e-6 concentration; type: functional, Homo sapiens; in short: as §1
[32] = Percent growth of NCI cell line, leucemia K562 exposed for 48 hr at 10e-4 concentration; type: functional, Homo sapiens; in short: as §1
[33] = tested on: SNB-19; assay: Percent growth of NCI cell line, CNS: SNB-19 exposed for 48 hr at 10e-4 concentration; type: functional, Homo sapiens; in short: as §1

Compound `COc1ccc2c(c1)c1nn(CCN3CCCC3)c3ccc4c(=O)n(CCN(C)C)c(=O)n2c4c13` has an IC50 [1] of 0.17 nM and a C50 [2] of 0.065 µM.
For `CN(C)CCn1c(=O)c2ccc3c4c(nn3CCN3CCCC3)c3ccccc3n(c1=O)c24`, the IC50 [1] was 9.2 nM and the C50 [2] was 0.049 µM.
With `CN(C)CCn1c(=O)c2ccc3c4c(nn3CCN3CCCC3)c3cc([N+](=O)[O-])ccc3n(c1=O)c24` the IC50 [1] was 1.4 nM and the C50 [2] was 0.048 µM.
In the case of `CN(C)CCn1c(=O)c2ccc3c4c(nn3CCN3CCCCC3)c3cc(N)ccc3n(c1=O)c24`, the IC50 [1] is reported as 0.17 nM and the C50 [2] is reported as 0.006 µM.
For `CCN(CC)CCn1c(=O)c2ccc3c4c(nn3CCN(CC)CC)c3ccccc3n(c1=O)c24`, the IC50 [1] was 29 nM and the C50 [2] was 0.051 µM.
`CN(C)CCCn1c(=O)c2ccc3c4c(nn3CCCN(C)C)c3ccccc3n(c1=O)c24` showed an IC50 [1] of 135 nM and a C50 [2] of 0.56 µM.
Compound `CN(C)CCn1c(=O)c2ccc3c4c(nn3CCN3CCCCC3)c3cc([N+](=O)[O-])ccc3n(c1=O)c24` has an IC50 [1] of 0.21 nM and a C50 [2] of 0.01 µM.
For `CN(C)CCn1c(=O)c2ccc3c4c(nn3CCN(C)C)c3ccccc3n(c1=O)c24`, the IC50 [1] was 37 nM, the Growth [3] was -37% and the Growth [4] was -79%. The Growth [5] was -90%, the Growth [6] was -93% and the Growth [7] was 60%. The Growth [8] was 51%, the Growth [9] was -36% and the Growth [10] was -16%. For the same compound, the IC50 [11] was 12 nM, the Growth [12] was -3% and the Growth [13] was 66%. It also gave an IC50 [14] of 290 nM, a Growth [15] of 48% and a Growth [16] of -32%. For the same compound, the Growth [17] was 63%, the Growth [18] was -56% and the Growth [19] was 65%. For the same compound, the Growth [20] was 27%, the Growth [21] was -27% and the IC50 [22] was 79 nM. It also gave a Growth [23] of -29%, an IC50 [24] of 3.9 nM and a C50 [2] of 0.0018 µM. The Growth [25] was 61%, the Growth [26] was -44% and the Growth [27] was 30%. It also gave a Growth [28] of -85%, a Growth [29] of -95% and a Growth [30] of -41%. The Growth [31] was -42%, the Growth [32] was -67% and the Growth [33] was -41%.
Work on `COc1ccc2c(c1)c1nn(CCN3CCCCC3)c3ccc4c(=O)n(CCN(C)C)c(=O)n2c4c13` yielded an IC50 [1] of 0.04 nM, a Growth [3] of -91% and a Growth [4] of -57%. It also gave a Growth [5] of -67%, a Growth [7] of 39% and a Growth [8] of 15%. The Growth [9] was -84%, the Growth [10] was -51% and the Growth [12] was 8%. It also gave a Growth [13] of 55%, a Growth [15] of 24% and a Growth [17] of 42%. For the same compound, the Growth [18] was -89%, the Growth [20] was 20% and the Growth [21] was 12%. The Growth [23] was -34%, the C50 [2] was 0.0099 µM and the Growth [25] was 39%. For the same compound, the Growth [26] was -36%, the Growth [27] was 22% and the Growth [28] was -61%. For the same compound, the Growth [29] was -12%, the Growth [30] was 4% and the Growth [31] was -41%. For the same compound, the Growth [32] was -12% and the Growth [33] was -54%.
`COc1ccc2c(c1)c1nn(CCN(C)C)c3ccc4c(=O)n(CCN(C)C)c(=O)n2c4c13` showed an IC50 [1] of 11 nM, a Growth [3] of -77% and a Growth [4] of -95%. The Growth [5] was -96%, the Growth [6] was -80% and the Growth [7] was 54%. For the same compound, the Growth [8] was 40%, the Growth [9] was -73% and the Growth [10] was -11%. The IC50 [11] was 13 nM, the Growth [12] was -15% and the Growth [13] was 62%. For the same compound, the IC50 [14] was 290 nM, the Growth [15] was 36% and the Growth [16] was -19%. The Growth [17] was 49%, the Growth [18] was -82% and the Growth [19] was 62%. It also gave a Growth [20] of 28%, a Growth [21] of -14% and an IC50 [22] of 140 nM. The Growth [23] was -31%, the IC50 [24] was 1.8 nM and the C50 [2] was 0.052 µM. For the same compound, the Growth [25] was 47%, the Growth [26] was -60% and the Growth [27] was 9%. The Growth [28] was -80%, the Growth [29] was -89% and the Growth [30] was -27%. It also gave a Growth [31] of -26%, a Growth [32] of -81% and a Growth [33] of -62%.

Source: ChEMBL document CHEMBL1135709, “2,6-Di(omega-aminoalkyl)-2,5,6,7-tetrahydropyrazolo[3,4,5-mn]pyrimido[5,6,1-de]acridine-5,7-diones: novel, potent, cytotoxic, and DNA-binding agents” (J Med Chem, 2002)
